Test results from ChEMBL document CHEMBL1141754, “A labdane diterpene glucoside from the rhizomes of Curcuma mangga” (J Nat Prod, 2005).

How the values were obtained:
[1] = Antioxidant activity assessed as inhibition of copper-induced lipid peroxidation by Fe3(CN)6 method at 300 uM; type: functional; design: scale not given: the % may be the effect or the level left
[2] = system: DU-145; test: Cytotoxicity against human DU145; type: functional, cell-based
Summary of the method: (§1)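 Five human cancer lines: HL-60 (leukemia), HepG2 (liver), MCF-7 (breast), DU-145 (prostate) and NCI-H460 (lung). IC50 given in μM ± SD from three experiments, each run in triplicate.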

[3] = system: MCF7; test: Cytotoxicity against human MCF7; type: functional, cell-based; summary of the method: as §1
[4] = system: HepG2; test: Cytotoxicity against human HepG2; type: functional, cell-based; summary of the method: as §1
[5] = system: HL-60; test: Cytotoxicity against human HL60; type: functional, cell-based; summary of the method: as §1
[6] = system: NCI-H460; test: Cytotoxicity against human NCI-H460; type: functional, cell-based; summary of the method: as §1

In the case of `C=C1CC[C@H]2C(C)(C)CCC[C@]2(C)[C@H]1C[C@@H](O)C1=CC(O)OC1=O` (stereo partly specified) [ZERUMIN B], the Activity [1] is reported as 16.5%, the IC50 [2] is reported as 11.2 µM and the IC50 [3] is reported as 0.59 µM. It also gave an IC50 [4] of 25.3 µM and an IC50 [5] of 7.21 µM.
`Cc1c(C)c2c(c(C)c1O)CC[C@@](C)(CCC[C@H](C)CCC[C@H](C)CCCC(C)C)O2` showed an Activity [1] of 45.2%.
`O=C(/C=C/C=C/c1ccc(O)cc1)/C=C/c1ccc(O)cc1` showed an Activity [1] of 92.9%.
Compound `C=C1CC[C@H]2C(C)(C)CCC[C@]2(C)[C@H]1C/C=C(/C=O)CC(OC)OC` has an Activity [1] of 11.5%.
In the case of `COc1cc2ccc(=O)oc2cc1O` [SCOPOLETIN], the Activity [1] is reported as 94.9%, the IC50 [2] is reported as greater than 50 µM and the IC50 [6] is reported as greater than 50 µM. For the same compound, the IC50 [3] was greater than 50 µM, the IC50 [4] was greater than 50 µM and the IC50 [5] was greater than 50 µM.
For `Cc1cc(C(C)(C)C)c(O)c(C(C)(C)C)c1`, the Activity [1] was 99.9%.
Compound `COc1cc(/C=C/C(=O)CC(=O)/C=C/c2ccc(O)c(OC)c2)ccc1O` [CURCUMIN] has an Activity [1] of 96.5%, an IC50 [2] of 20.6 µM and an IC50 [6] of 27.6 µM. The IC50 [3] was 10.4 µM, the IC50 [4] was 35.5 µM and the IC50 [5] was 34.2 µM.
`O=c1c(O)c(-c2ccc(O)c(O)c2)oc2cc(O)cc(O)c12` gave an Activity [1] of 51.3%.
With `COc1cc(/C=C/C(O)=C/C(=O)/C=C/c2ccc(O)cc2)ccc1O` [DEMETHOXYCURCUMIN] the Activity [1] was 93.8%, the IC50 [2] was 21.7 µM and the IC50 [6] was 25.7 µM. For the same compound, the IC50 [3] was 18.5 µM, the IC50 [4] was greater than 50 µM and the IC50 [5] was 24.2 µM.
For `O=C(/C=C/c1ccc(O)cc1)CC(=O)/C=C/c1ccc(O)cc1` [BISDEMETHOXYCURCUMIN], the Activity [1] was 93.3%, the IC50 [2] was 30.1 µM and the IC50 [6] was 88.1 µM. For the same compound, the IC50 [3] was 33.8 µM, the IC50 [4] was greater than 50 µM and the IC50 [5] was 25.1 µM.
For `C=C1CC[C@H]2C(C)(C)CCC[C@]2(C)[C@H]1C/C=C(/C=O)CC=O`, the Activity [1] was 5.7%.
In the case of `CC1(C)[C@@H](O[C@@H]2O[C@H](CO)[C@@H](O)[C@H](O)[C@H]2O)CC[C@]2(C)[C@H]3CC(C4=CCOC4=O)OC(O)[C@H]3CC[C@@H]12` (stereo partly specified), the Activity [1] is reported as 0%.
